Test results as given in ChEMBL document CHEMBL1156901, “Novel matrix metalloproteinase inhibitors derived from quinoxalinone scaffold (Part I)” (Bioorg Med Chem, 2010).
Calls of active or inactive are those of the source. The rule behind the calls is not given here.

Tests used:
[1] = molecular target: 72 kDa type IV collagenase (Homo sapiens, UniProt P08253); test: Inhibition of MMP2
In short: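 Gelatinase A (MMP-2) with succinylated gelatin substrate and inhibitor in 50 mM sodium borate, pH 8.5, incubated 30 min at 37 °C. 0.03% trinitrobenzenesulfonic acid then added for a further 20 min. Absorbance read at 450 nm.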

[2] = molecular target: Aminopeptidase N (Sus scrofa) (UniProt P15145); test: Inhibition of APN assessed as substrate hydrolysis by UV/vis spectrophotometer
SK-OV-3 = test: Antiproliferative activity against human SKOV3 cells after 48 hrs by MTT assay; type: functional, cell-based; conditions: SK-OV-3, 48 h
In short: (§1)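 RPMI1640 with 10% FBS, 37 °C, 5% CO2. Cells seeded at 10,000 per well and grown 4 h in complete medium. Compound added at 1600, 800, 400, 200 or 100 µg/ml for 48 h. 0.5% MTT then added for 4 h, formazan dissolved in DMSO over 15 min, OD read at 570 nm. IC50 taken as concentration giving 50% growth inhibition.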

HL-60 = test: Antiproliferative activity against human HL60 cells after 48 hrs by MTT assay; type: functional, cell-based; in short: as §1
K562 = test: Antiproliferative activity against human K562 cells after 48 hrs by MTT assay; type: functional, cell-based; in short: as §1

Aminopeptidase N (Sus scrofa), sequence (P15145 whole entry, looked up): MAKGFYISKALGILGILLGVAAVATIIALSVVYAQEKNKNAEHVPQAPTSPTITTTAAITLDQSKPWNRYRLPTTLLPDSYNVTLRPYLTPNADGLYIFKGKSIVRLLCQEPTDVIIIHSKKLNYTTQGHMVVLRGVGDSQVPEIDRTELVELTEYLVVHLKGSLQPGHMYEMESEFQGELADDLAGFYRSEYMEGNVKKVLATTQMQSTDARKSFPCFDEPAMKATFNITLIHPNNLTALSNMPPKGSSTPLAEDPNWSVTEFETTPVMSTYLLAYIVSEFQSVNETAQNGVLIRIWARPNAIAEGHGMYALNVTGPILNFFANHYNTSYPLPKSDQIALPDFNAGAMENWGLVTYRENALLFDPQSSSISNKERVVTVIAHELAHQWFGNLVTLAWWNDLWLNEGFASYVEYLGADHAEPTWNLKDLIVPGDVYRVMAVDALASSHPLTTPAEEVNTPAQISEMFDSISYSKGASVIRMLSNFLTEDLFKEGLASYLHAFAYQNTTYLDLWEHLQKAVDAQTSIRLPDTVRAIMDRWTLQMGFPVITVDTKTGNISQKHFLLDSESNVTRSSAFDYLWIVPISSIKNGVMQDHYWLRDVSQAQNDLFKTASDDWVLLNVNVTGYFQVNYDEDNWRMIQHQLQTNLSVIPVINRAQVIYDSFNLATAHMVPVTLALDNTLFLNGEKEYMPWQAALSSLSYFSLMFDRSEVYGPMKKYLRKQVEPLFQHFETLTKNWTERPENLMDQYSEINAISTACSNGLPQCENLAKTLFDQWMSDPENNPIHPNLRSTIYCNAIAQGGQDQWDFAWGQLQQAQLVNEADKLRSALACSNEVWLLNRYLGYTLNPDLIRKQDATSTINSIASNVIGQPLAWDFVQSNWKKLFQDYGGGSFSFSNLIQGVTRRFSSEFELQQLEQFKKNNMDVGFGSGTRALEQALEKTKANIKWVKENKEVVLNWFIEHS
72 kDa type IV collagenase, sequence (P08253 whole entry): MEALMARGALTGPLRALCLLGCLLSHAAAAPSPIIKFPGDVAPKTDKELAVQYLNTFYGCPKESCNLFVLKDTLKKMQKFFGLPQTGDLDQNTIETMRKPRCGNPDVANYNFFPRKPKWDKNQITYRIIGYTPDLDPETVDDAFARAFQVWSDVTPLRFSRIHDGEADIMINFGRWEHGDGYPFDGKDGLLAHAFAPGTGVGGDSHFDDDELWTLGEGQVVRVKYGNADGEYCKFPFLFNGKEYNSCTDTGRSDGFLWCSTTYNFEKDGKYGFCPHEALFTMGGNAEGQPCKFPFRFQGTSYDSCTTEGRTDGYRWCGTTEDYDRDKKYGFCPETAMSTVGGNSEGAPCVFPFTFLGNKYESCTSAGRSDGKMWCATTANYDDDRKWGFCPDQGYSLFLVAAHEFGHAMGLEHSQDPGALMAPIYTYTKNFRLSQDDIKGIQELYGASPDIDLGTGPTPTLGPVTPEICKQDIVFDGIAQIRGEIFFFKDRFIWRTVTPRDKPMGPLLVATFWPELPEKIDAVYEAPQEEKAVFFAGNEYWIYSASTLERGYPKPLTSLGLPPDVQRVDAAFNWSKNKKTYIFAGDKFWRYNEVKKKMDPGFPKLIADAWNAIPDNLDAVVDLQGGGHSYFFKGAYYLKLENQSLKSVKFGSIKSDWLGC

SMILES	IC50 [1] [µM]	IC50 [2]	IC50 (SK-OV-3) [µM]	Activity (HL-60)	Activity (K562)
Cc1nc2ccccc2n(CC(=O)N[C@@H](Cc2ccccc2)C(=O)Nc2ccc(F)c(Cl)c2)c1=O	1360	Not Active			
Cc1nc2ccccc2n(CC(=O)N[C@@H](Cc2ccccc2)C(=O)Nc2ccc(F)c(F)c2)c1=O	24.2	Not Active			
Cc1ccc(NC(=O)[C@H](Cc2ccccc2)NC(=O)Cn2c(=O)c(C)nc3ccccc32)cc1	10.5	Not Active	1980	inactive	inactive
Cc1nc2ccccc2n(CC(=O)N[C@@H](Cc2ccccc2)C(=O)Nc2cccnc2)c1=O	30	Not Active			
CCN(CC)C(=O)[C@H](Cc1ccccc1)NC(=O)Cn1c(=O)c(C)nc2ccccc21	105	Not Active			
Cc1nc2ccccc2n(CC(=O)N[C@@H](Cc2ccccc2)C(=O)Nc2ccc(Cl)cc2)c1=O	624	Not Active			
Cc1nc2ccccc2n(CC(=O)N[C@@H](Cc2ccccc2)C(=O)Nc2ccc(F)cc2)c1=O	124	Not Active			
Cc1nc2ccccc2n(CC(=O)N[C@@H](Cc2ccccc2)C(=O)Nc2ccccc2)c1=O	58.1	Not Active			
Cc1nc2ccccc2n(CC(=O)N[C@@H](Cc2ccccc2)C(=O)Nc2ccc(Cl)c(Cl)c2)c1=O	26.2	Not Active	3020	inactive	inactive
CCCCNC(=O)[C@H](Cc1ccccc1)NC(=O)Cn1c(=O)c(C)nc2ccccc21	106	Not Active			
COC(=O)CCCCCNC(=O)[C@H](Cc1ccccc1)NC(=O)Cn1c(=O)c(C)nc2ccccc21	11500	Not Active			
CCCNC(=O)[C@H](Cc1ccccc1)NC(=O)Cn1c(=O)c(C)nc2ccccc21	56.6	Not Active			
Cc1nc2ccccc2n(CC(=O)N[C@@H](Cc2ccccc2)C(=O)NC(C)C)c1=O	9430	Not Active			
COC(=O)C(CC(C)C)NC(=O)[C@@H](Cc1ccccc1)NC(=O)Cn1c(=O)c(C)nc2ccccc21 (stereo not given in full)	1750	Not Active			
Cc1nc2ccccc2n(CC(=O)N[C@@H](Cc2ccccc2)C(=O)Nc2ccc(Br)cc2)c1=O	2000	Not Active			
COC(=O)CCCNC(=O)[C@H](Cc1ccccc1)NC(=O)Cn1c(=O)c(C)nc2ccccc21	2760	Not Active			
Cc1ccccc1NC(=O)[C@H](Cc1ccccc1)NC(=O)Cn1c(=O)c(C)nc2ccccc21	37.3	Not Active			
Cc1cccc(NC(=O)[C@H](Cc2ccccc2)NC(=O)Cn2c(=O)c(C)nc3ccccc32)c1	6460	Not Active			
COc1ccc(/C=C/C(=O)N2C[C@@H](NC(=O)c3cccnc3)C[C@H]2C(=O)NO)cc1OC	5.6	Not Active	210		
